Legend:
[1] = target: Tyrosine-protein kinase FRK (Homo sapiens) (UniProt P42685); experiment: Competitive binding affinity to FRK (unknown origin) at 10 uM in presence of ATP relative to control
Procedure, shortened: (§1)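 In vitro ATP-site competition binding assay, part of profiling against a diverse panel of 128 kinases. Each compound was tested at a single concentration of 10 µM. Kinome selectivity was summarized as S15 selectivity scores.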

[2] = target: Mitogen-activated protein kinase 1 (Homo sapiens, UniProt P28482); experiment: Competitive binding affinity to ERK2 (unknown origin) at 10 uM in presence of ATP relative to control; procedure, shortened: as §1
Mitogen-activated protein kinase 1, sequence (P28482 whole entry): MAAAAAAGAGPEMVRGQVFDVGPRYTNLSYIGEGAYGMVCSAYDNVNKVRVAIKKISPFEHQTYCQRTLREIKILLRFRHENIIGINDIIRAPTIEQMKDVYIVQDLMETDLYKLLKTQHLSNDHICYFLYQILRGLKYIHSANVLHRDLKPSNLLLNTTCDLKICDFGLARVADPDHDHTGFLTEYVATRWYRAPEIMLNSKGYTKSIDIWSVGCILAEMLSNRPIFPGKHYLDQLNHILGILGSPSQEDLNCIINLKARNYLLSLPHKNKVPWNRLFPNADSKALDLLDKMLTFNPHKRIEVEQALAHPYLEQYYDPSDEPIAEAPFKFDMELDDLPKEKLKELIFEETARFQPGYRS

[3] = target: Epidermal growth factor receptor (Homo sapiens) (UniProt P00533); experiment: Competitive binding affinity to EGFR (unknown origin) at 10 uM in presence of ATP relative to control
Epidermal growth factor receptor (Homo sapiens), sequence (P00533 whole entry): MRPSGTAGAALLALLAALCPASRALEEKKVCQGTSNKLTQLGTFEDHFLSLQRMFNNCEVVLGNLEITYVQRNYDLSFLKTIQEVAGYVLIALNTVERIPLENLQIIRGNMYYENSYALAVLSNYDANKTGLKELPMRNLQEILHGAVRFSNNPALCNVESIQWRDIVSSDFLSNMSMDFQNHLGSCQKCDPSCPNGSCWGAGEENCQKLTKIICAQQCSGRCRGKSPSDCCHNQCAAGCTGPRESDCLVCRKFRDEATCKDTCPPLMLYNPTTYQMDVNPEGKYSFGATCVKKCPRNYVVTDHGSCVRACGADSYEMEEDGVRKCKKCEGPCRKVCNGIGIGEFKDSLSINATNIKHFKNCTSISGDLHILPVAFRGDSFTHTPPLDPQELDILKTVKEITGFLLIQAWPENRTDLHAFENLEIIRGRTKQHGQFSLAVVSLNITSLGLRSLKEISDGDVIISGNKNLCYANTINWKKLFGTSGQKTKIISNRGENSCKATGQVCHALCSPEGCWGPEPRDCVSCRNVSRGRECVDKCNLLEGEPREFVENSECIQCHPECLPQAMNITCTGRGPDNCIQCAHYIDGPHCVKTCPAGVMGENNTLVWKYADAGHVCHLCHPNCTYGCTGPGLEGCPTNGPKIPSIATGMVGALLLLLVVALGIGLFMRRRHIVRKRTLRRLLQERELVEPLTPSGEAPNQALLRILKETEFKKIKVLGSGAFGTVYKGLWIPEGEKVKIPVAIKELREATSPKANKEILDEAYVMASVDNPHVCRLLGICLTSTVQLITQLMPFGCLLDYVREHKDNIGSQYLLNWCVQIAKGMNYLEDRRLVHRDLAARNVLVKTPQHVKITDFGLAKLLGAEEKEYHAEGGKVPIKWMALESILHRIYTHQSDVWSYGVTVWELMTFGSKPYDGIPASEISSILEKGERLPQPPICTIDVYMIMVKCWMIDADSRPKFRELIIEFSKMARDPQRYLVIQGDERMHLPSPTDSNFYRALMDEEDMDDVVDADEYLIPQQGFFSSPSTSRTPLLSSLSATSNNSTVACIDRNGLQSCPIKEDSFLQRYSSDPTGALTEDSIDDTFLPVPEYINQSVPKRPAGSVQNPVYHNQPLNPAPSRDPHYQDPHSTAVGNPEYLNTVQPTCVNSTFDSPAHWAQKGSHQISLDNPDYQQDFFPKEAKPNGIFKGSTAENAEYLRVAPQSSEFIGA

[4] = target: 5'-AMP-activated protein kinase catalytic subunit alpha-1 (Homo sapiens) (UniProt Q13131); experiment: Competitive binding affinity to AMPKalpha1 (unknown origin) at 10 uM in presence of ATP relative to control
5'-AMP-activated protein kinase catalytic subunit alpha-1 (Homo sapiens), sequence (Q13131 whole entry, looked up): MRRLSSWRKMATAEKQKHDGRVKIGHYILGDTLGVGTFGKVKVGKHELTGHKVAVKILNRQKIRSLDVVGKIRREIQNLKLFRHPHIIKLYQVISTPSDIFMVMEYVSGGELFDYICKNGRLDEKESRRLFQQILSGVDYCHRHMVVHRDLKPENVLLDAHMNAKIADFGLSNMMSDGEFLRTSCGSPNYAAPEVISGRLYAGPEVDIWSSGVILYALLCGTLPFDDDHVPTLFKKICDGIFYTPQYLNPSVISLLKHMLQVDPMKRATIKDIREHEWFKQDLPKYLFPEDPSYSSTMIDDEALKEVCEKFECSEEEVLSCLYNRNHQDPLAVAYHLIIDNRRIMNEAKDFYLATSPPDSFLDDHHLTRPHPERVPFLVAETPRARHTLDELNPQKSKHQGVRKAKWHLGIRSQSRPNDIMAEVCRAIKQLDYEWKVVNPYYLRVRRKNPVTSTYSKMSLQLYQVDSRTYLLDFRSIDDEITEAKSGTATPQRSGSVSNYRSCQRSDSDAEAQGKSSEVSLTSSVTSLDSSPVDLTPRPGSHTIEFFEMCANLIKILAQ

[5] = target: Tyrosine-protein kinase Yes (Homo sapiens) (UniProt P07947); experiment: Competitive binding affinity to YES (unknown origin) at 10 uM in presence of ATP relative to control
Tyrosine-protein kinase Yes (Homo sapiens), sequence (P07947 2-543 limits assumed): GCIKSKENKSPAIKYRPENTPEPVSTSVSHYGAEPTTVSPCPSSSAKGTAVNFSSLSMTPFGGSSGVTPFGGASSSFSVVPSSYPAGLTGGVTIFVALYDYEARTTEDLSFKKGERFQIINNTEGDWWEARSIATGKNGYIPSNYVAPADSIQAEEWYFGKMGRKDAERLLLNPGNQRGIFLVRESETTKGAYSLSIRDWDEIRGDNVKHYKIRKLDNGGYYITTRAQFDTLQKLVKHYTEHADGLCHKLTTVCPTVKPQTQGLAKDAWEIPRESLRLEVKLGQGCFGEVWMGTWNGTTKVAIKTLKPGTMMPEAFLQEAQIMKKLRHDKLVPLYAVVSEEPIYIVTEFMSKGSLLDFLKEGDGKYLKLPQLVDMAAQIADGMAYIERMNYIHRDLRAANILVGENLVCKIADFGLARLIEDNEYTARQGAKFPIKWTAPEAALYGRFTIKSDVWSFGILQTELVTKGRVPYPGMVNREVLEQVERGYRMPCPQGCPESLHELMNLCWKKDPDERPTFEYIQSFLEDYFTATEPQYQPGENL
Procedure, shortened: (§2)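 In vitro ATP-site competition binding assay across a diverse panel of 128 kinases, with compound tested at a single concentration. Kinase selectivity scores (S15) were calculated from the panel profiles.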

[6] = target: T1, Dual specificity protein kinase TTK (Homo sapiens) (UniProt P33981); experiment: Competitive binding affinity to TTK (unknown origin) at 10 uM in presence of ATP relative to control
T1 sequence (whole entry): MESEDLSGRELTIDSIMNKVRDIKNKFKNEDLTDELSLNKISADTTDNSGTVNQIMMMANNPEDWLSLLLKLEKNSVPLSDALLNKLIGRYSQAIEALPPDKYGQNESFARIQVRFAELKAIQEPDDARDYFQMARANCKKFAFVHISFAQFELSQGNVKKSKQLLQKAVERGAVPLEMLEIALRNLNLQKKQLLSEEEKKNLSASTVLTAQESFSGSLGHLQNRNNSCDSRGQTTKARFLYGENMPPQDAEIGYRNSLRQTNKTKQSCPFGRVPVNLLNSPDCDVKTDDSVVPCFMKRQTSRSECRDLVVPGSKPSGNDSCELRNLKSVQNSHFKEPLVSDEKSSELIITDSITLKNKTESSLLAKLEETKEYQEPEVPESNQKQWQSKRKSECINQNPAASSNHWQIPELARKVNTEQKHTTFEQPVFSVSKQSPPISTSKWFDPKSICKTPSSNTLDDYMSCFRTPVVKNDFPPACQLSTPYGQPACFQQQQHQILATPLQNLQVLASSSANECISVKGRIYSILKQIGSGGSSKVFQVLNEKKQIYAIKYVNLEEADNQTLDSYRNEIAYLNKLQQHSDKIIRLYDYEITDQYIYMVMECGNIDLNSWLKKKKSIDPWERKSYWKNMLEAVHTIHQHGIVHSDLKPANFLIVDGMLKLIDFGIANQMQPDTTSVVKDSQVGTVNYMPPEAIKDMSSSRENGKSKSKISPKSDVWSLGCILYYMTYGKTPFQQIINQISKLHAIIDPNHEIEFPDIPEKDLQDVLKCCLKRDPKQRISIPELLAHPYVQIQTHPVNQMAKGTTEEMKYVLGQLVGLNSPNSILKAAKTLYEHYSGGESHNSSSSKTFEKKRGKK
Procedure, shortened: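 In vitro ATP-site competition binding assay across a diverse panel of 128 kinases, with each compound tested at a single concentration. Kinase binding is expressed relative to control.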

[7] = target: TRAF2 and NCK-interacting protein kinase (Homo sapiens) (UniProt Q9UKE5); experiment: Competitive binding affinity to TNIK (unknown origin) at 10 uM in presence of ATP relative to control; procedure, shortened: as §2
[8] = target: Serine/threonine-protein kinase 16 (Homo sapiens, UniProt O75716); experiment: Competitive binding affinity to STK16 (unknown origin) at 10 uM in presence of ATP relative to control; procedure, shortened: as §2
[9] = target: Mitogen-activated protein kinase 9 (Homo sapiens, UniProt P45984)
Mitogen-activated protein kinase 9, sequence (P45984 whole entry): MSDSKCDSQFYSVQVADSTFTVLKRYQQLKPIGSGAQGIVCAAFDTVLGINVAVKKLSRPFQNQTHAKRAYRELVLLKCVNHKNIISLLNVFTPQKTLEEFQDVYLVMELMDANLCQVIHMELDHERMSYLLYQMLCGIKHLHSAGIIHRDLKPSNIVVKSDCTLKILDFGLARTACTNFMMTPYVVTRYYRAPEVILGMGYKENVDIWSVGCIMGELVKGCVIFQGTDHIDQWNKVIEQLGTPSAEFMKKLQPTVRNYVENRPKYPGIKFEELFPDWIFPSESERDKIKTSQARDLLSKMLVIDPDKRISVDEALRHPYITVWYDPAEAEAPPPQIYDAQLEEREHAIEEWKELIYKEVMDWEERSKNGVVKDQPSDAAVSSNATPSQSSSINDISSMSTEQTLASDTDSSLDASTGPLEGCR

[10] = target: Proto-oncogene tyrosine-protein kinase Src (Homo sapiens) (UniProt P12931); experiment: Competitive binding affinity to SRC (unknown origin) at 10 uM in presence of ATP relative to control; procedure, shortened: as §2
Proto-oncogene tyrosine-protein kinase Src (Homo sapiens), sequence (P12931 2-536 limits assumed): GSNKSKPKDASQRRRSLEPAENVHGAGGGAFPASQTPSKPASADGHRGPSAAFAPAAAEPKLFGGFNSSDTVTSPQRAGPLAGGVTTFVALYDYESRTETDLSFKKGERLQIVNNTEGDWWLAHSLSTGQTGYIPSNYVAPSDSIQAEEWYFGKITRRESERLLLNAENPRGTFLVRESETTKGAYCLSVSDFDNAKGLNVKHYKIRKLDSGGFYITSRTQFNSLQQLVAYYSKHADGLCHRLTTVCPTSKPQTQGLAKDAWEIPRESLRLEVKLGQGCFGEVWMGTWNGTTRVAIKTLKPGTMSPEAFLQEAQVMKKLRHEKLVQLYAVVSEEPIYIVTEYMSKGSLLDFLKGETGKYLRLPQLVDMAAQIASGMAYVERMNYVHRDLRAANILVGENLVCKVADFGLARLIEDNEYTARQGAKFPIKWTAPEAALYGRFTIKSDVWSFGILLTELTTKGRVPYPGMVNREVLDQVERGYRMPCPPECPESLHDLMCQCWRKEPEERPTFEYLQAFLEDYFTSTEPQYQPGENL

[11] = target: RAF proto-oncogene serine/threonine-protein kinase (Homo sapiens) (UniProt P04049); experiment: Competitive binding affinity to RAF1 (unknown origin) at 10 uM in presence of ATP relative to control; procedure, shortened: as §2
RAF proto-oncogene serine/threonine-protein kinase (Homo sapiens), sequence (P04049 whole entry): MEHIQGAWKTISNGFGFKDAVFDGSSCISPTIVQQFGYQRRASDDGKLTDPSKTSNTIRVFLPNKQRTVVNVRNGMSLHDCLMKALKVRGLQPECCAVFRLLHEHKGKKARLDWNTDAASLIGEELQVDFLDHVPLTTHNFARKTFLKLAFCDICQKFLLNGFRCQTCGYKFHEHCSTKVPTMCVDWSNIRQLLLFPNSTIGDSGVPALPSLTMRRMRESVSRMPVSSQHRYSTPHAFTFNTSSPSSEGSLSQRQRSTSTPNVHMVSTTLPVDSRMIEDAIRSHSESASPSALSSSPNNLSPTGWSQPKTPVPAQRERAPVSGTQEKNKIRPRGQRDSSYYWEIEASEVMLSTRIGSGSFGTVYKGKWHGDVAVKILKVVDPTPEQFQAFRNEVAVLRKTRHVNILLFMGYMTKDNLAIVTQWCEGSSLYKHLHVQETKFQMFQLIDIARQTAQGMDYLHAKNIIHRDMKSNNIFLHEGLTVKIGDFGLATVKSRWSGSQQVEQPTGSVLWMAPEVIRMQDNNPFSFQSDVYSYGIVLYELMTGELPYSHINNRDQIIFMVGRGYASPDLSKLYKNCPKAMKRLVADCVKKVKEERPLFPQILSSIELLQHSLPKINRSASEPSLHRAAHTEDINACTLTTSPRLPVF

[12] = target: T2, 3-phosphoinositide-dependent protein kinase 1 (Homo sapiens) (UniProt O15530); experiment: Competitive binding affinity to PDPK1 (unknown origin) at 10 uM in presence of ATP relative to control; procedure, shortened: as §2
T2 sequence (whole entry): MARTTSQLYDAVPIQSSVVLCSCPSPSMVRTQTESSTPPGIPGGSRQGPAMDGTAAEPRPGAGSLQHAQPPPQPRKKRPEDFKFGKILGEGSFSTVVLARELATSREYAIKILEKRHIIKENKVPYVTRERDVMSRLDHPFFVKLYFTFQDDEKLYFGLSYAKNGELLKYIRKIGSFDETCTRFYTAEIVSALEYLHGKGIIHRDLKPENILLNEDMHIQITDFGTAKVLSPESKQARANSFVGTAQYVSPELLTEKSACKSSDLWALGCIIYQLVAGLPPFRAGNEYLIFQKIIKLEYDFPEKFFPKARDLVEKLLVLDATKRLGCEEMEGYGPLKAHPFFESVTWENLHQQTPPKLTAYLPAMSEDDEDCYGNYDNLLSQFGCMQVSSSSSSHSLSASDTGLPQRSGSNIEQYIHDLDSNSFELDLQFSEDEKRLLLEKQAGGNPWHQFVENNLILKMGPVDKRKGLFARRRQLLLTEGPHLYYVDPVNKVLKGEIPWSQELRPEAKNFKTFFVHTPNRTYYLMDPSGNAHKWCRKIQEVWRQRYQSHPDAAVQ

[13] = target: Serine/threonine-protein kinase PAK 1 (Homo sapiens) (UniProt Q13153); experiment: Competitive binding affinity to PAK1 (unknown origin) at 10 uM in presence of ATP relative to control; procedure, shortened: as §2
[14] = target: Myosin light chain kinase 2, skeletal/cardiac muscle (Homo sapiens) (UniProt Q9H1R3); experiment: Competitive binding affinity to MYLK2 (unknown origin) at 10 uM in presence of ATP relative to control; procedure, shortened: as §2
[15] = target: Insulin receptor (Homo sapiens) (UniProt P06213); experiment: Competitive binding affinity to INSR (unknown origin) at 10 uM in presence of ATP relative to control; procedure, shortened: as §1

Tyrosine-protein kinase FRK (Homo sapiens), sequence (P42685 whole entry): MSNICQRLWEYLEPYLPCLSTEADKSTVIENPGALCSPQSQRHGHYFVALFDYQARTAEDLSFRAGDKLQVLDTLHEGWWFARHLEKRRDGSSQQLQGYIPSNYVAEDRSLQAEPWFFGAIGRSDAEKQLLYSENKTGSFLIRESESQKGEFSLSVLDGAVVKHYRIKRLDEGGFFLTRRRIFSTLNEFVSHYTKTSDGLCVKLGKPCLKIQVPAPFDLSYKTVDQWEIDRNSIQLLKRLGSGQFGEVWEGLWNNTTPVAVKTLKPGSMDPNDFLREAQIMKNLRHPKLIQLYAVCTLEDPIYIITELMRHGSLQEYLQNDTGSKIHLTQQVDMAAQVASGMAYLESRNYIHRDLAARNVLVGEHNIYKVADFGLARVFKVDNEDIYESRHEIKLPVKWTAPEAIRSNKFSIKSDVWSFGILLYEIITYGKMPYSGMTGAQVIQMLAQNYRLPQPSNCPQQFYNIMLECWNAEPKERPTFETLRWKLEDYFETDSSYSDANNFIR

SMILES	inhibition [1] [%]	inhibition [2] [%]	inhibition [3] [%]	inhibition [4] [%]	inhibition [5] [%]	inhibition [6] [%]	inhibition [7] [%]	inhibition [8] [%]	IC50 [9] [µM]	inhibition [10] [%]	inhibition [11] [%]	inhibition [12] [%]	inhibition [13] [%]	inhibition [14] [%]	inhibition [15] [%]
O[C@H]1CC[C@H](Nc2nccc(-n3nnc4ccccc43)n2)CC1	< 50	< 50	< 50	< 50	< 50	99	< 50	< 50	0.11	< 50	< 50	< 50	< 50	< 50	< 50
N[C@H]1CC[C@H](Nc2nccc(-n3nnc4ccccc43)n2)CC1	< 50	< 50	< 50	86	< 50	96	92	83	0.17	< 50	< 50	< 50	< 50	73	< 50
O=C([C@H]1CC[C@H](Nc2nccc(-n3nnc4ccccc43)n2)CC1)N1CCOCC1	< 50	86	< 50	< 50	< 50	98	< 50	93	0.18	< 50	< 50	< 50	< 50	< 50	< 50
CS(=O)(=O)CCCOc1cccc2c1ccn2-c1ccnc(N[C@H]2CC[C@H](C(=O)N3CCC(O)CC3)CC2)n1		> 85				> 85		> 85	0.066						
O[C@H]1CC[C@H](Nc2nccc(-n3ncc4ccccc43)n2)CC1	< 50	< 50	< 50	< 50	< 50	100	79	81	0.35	< 50	< 50	< 50	< 50	< 50	< 50
O[C@H]1CC[C@H](Nc2nccc(-c3n[nH]c4ccccc34)n2)CC1	< 50	82	< 50	92	78	100	99	100	0.65	78	< 50	97	68	84	98
O[C@H]1CC[C@H](Nc2nccc(-n3ccc4ccccc43)n2)CC1	< 50	< 50	< 50	< 50	< 50	84	< 50	< 50	0.36	< 50	< 50	< 50	< 50	< 50	< 50

From ChEMBL document CHEMBL2424622, “Development of amino-pyrimidine inhibitors of c-Jun N-terminal kinase (JNK): kinase profiling guided optimization of a 1,2,3-benzotriazole lead” (Bioorg Med Chem Lett, 2013)
